The list is not random: actives were taken first. Their share in the collection is about 2.7%.
L929 necroptosis: L929 zVAD cell death inhibition; L929 zVAD necroptosis rescue, ATP luminescence, 24 h; with zVAD 60 µM; viability rescue, % at 10 µM; 220,000 compounds, 0.38% hits;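 active = activation, scaled between plate controls, above about 75%, limit read from the data; inactive = activation under that limit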;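 note: 0% = zVAD with DMSO and 100% = DMSO alone without zVAD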
RBBP9 inh: human RBBP9 hydrolase inhibition. 220,000 compounds, 0.2% hits. AID 1515. recombinant RBBP9, FP-Rh probe fluorescence polarization. inhibition, % at 7.94 µM. O75884;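 active = inhibition above the campaign mean of all tested compounds plus 3 SD, cut at about 14% in these data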;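 note: plate controls were DMSO wells with RBBP9 for no effect and wells lacking RBBP9 protein for full effect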
Target sequence (O75884 whole entry, looked up): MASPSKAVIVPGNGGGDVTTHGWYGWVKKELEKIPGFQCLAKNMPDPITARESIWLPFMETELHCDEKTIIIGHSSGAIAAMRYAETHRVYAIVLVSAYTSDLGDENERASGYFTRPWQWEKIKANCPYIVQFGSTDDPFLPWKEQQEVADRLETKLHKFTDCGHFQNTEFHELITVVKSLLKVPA
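Test system: recombinant human RBBP9; Timing: 30 min then 45 min, 25 °C; Detection: fluorescence polarization; Control set: RBBP9 with DMSO as uninhibited control, no-protein wells as full inhibition; Compound dosing: one concentration, 7.94 µM nominal, 0.794% DMSO; Probe or stimulus: FP-Rh activity-based probe, 375 nM before mixing.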
Wee1 degr inh: blocks degradation of human Wee1 kinase; reporter increase, % at 5 µM; 220,000 compounds, 1.2% hits; HeLa Luc-Wee1K328M stability, luciferase luminescence; 100% = proteasome inhibitor MG132 effect;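 active = activation above the mean of all tested compounds plus 3 SD, set per screening run, cut at about 8.8% in these data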;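 note: cells exposed to compound for 20 h before luminescence read; 0% = DMSO alone and 100% = MG132 at 30 µM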
TNF death inh: TNF-alpha cell death inhibition in Jurkat FADD-/- cells; Jurkat FADD-/- TNF necroptosis rescue, ATP luminescence, 24 h; 0 = TNF only, 100 = no-TNF cells; 220,000 compounds, 0.068% hits; activation (protection from cell death), % at 10 µM;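 active = activation, meaning protection from cell death, of at least 50% relative to plate controls; inactive = activation below 50%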;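 note: necroptosis triggered by 40 ng/mL TNF-alpha added together with compound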
p97 ATPase inh: inhibitors of human p97 ATPase; recombinant p97 ATPase, Kinase-Glo ATP luminescence, 3 h; inhibition, % at 8 µM; 220,000 compounds, 0.42% hits; AID 1481; in the data active = inhibition above about 15%;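 note: 0% = DMSO vehicle and 100% = wells lacking enzyme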
PfM18AAP inh-1: blocks P. falciparum M18 aspartyl aminopeptidase. recombinant PfM18AAP, H-Glu-NHMec fluorogenic cleavage. inhibition, % at 7.35 µM. 290,000 compounds, 1.2% hits. AID 1822;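 active = inhibition above the campaign mean inhibition over all tested compounds plus 3 SD, cut at about 28% in these data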;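 note: 0% = plate median of test compound wells and 100% = 2 mM ZnCl2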
PfM18AAP inh-2: PfM18AAP inhibition, confirmation; shares compounds with PfM18AAP inh-1; recombinant PfM18AAP, H-Glu-NHMec fluorogenic cleavage; inhibition, % at 7.35 µM; 2,400 compounds, 28% hits; AID 2170;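 active = mean inhibition over replicate wells above the hit cutoff set for the earlier primary screen, cut at about 29% in these data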;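 note: 0% = median of test compound wells and 100% = 2 mM ZnCl2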
CTSL1 confirm: counter-screen for PFM18AAP inhibitors: confirmation of human cathepsin L inhibitors. 2,400 tested, under 10 active. purified cathepsin L1, Z-Leu-Arg-MCA fluorescence. shares compounds with PfM18AAP inh-1. inhibition, % at 5.96 µM;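 active = average inhibition across replicates above the hit cutoff set in the earlier primary screen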;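 note: 0% = median of test compound wells and 100% = Z-Phe-Ala-diazomethylketone 1 µM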
Target sequence (P07711 whole entry, looked up): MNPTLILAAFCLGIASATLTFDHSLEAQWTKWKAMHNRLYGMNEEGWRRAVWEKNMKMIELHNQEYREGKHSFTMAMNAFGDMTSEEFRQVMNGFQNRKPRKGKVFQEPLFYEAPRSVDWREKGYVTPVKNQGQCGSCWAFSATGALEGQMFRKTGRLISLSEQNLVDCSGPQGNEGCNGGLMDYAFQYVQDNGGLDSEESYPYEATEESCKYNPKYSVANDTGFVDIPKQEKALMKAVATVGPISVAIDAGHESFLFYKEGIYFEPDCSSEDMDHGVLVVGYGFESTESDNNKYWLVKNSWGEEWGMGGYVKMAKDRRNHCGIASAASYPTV
Numbers without * were called inactive; nt = no result shown.

SMILES	L929 necroptosis	RBBP9 inh	Wee1 degr inh	TNF death inh	p97 ATPase inh	PfM18AAP inh-1	PfM18AAP inh-2	CTSL1 confirm
CC(=O)N/C(=C/c1ccc([N+](=O)[O-])cc1)C(=O)O	0	-7	-1	-1	5	32*	-37	-3
COc1ccc(CC(=O)N/N=C(/C)c2ccco2)cc1	1	-10	-2	1	7	0	nt	nt
COc1ccc(-n2c(=S)[nH]c3[nH]ncc3c2=O)cc1	1	14	0	1	5	46*	-12	-3
N#CC1=C(N)Oc2cc(O)ccc2C1c1ccc(Br)s1 (centres undefined)	nt	nt	nt	nt	nt	9	nt	nt
O=C(/C=C/c1cccs1)N1CCN(c2ccc(O)cc2)CC1	-1	0	2	-6	-1	45*	-10	5
O=C(NNC(=O)c1ccc[nH]1)Nc1cccc(C(F)(F)F)c1	1	-4	-5	2	10	53*	22	-5
COc1ccc(NC(=O)c2c(NC(=O)CCC(=O)O)sc3c2CCCCC3)cc1	2	0	-1	1	4	44*	-46	-5
N#CC1=C(N)SC(N)=C(C#N)C1Cc1ccccc1	0	4	-4	-8	-1	43*	-9	1
CCN(CC)c1ccc2c(c1)CCCN2	-1	-3	-4	-14	1	32*	-8	-4
Cc1cc(NC(=O)CSc2ccc(-c3ccc(F)cc3)nn2)no1	5	-6	1	0	2	16	nt	nt
CC(/C=C1\SC(=S)N(CCC(=O)Nc2nc(C)cs2)C1=O)=C\c1ccccc1	0	-1	1	1	8	1	nt	nt
COC(=O)c1ccccc1NC(=O)/C=N/O	0	4	3	-2	2	8	nt	nt
CCOc1ccccc1NC(=O)C(=O)CC(=O)c1ccc(OC)cc1	nt	nt	nt	nt	nt	-4	nt	nt
O=C(N/N=C/c1ccc(O)c(O)c1)c1ccc(CSc2cccc3cccnc23)cc1	1	-12	2	-17	3	57*	49*	-5
Oc1ccc(O)c(/C(=N/Nc2ccccc2)c2ccccc2)c1	nt	nt	nt	nt	nt	45*	-80	-1
Oc1ccc(N2CCN(Cc3nc4ccccc4[nH]3)CC2)cc1	nt	nt	nt	nt	nt	42*	-25	-5
Cc1ccccc1C(=O)NNc1ccc([N+](=O)[O-])cc1	0	-3	8	1	-1	60*	48*	2
CC(C)c1nnc(NC(=O)c2ccc3c(c2)OCO3)s1	1	0	2	1	2	4	nt	nt
Fc1ccc2nc(Nc3nc4c(F)cccc4s3)sc2c1	2	-7	1	-1	3	-1	nt	nt
Cc1cc(C(=O)CSc2nc(N)cc(N)n2)c(C)n1C1CC1	-1	-2	1	0	10	36*	-15	2
CCN(CCCNC(=O)CCNC(=O)Cn1cnc2ccccc2c1=O)c1cccc(C)c1	2	-2	0	-2	4	53*	-25	-2
C=CCNC(=O)/C(C#N)=C\c1cc(Cl)c(OCC)c(OC)c1	0	-8	-1	1	6	-1	nt	nt
CSc1ccc(CN2CCC(C(=O)NCc3ccc(C)cc3)CC2)cc1	2	-1	0	3	-5	3	nt	nt
CCn1c(NC(C)=O)nc2ccccc21	1	-1	0	-2	1	3	nt	nt
O=C(C1CCCO1)N1CCN(C(=S)Nc2ccc(Br)cc2)CC1 (centres undefined)	nt	nt	nt	nt	nt	9	nt	nt
SMILES	L929 necroptosis	RBBP9 inh	Wee1 degr inh	TNF death inh	p97 ATPase inh	PfM18AAP inh-1	PfM18AAP inh-2	CTSL1 confirm
O=C(O)/C=C/C(=O)NCc1cn(-c2ccccc2)nc1-c1cccc(Br)c1	-2	-4	-2	-2	-2	36*	-35	-2
CCOC(=O)COc1cccc2c(=O)n(CC(=O)NCCc3ccccc3)ccc12	nt	-10	0	0	0	0	nt	nt
Oc1ccccc1/C=N/Nc1nccnc1Cl	31	0	1	-13	-13	23	nt	nt
BrC(=C\c1ccccc1)/C=N/n1cnnc1	56	-3	6	2	3	68*	61*	4
COc1ccc(N2C(=O)/C(=C/c3cccnc3)NC2=S)cc1	0	-6	-2	1	-3	-3	nt	nt
CCOC(=O)c1c(NS(=O)(=O)c2cccc(OC)c2)sc2c1CCC2	1	-3	2	-2	1	33*	-84	0
O=C(OCC1CCCN2CCCCC12)c1ccc2c(c1)OCO2 (centres undefined)	0	3	-1	0	3	35*	10	-8
C[C@@H](C(=O)CC(=O)OC(C)(C)C)[C@@H](O)c1ccccc1	nt	nt	nt	nt	nt	-1	nt	nt
O=C1C2C3C=CC(C3)C2C(=O)N1c1ncn[nH]1 (centres undefined)	0	-5	-1	1	4	9	nt	nt
CCN1CCc2nc3sc(C(=O)N4CCc5ccccc5C4)c(N)c3cc2C1	nt	nt	nt	nt	nt	35*	-10	-1
COc1c(C(=O)NNC(=O)c2ccccc2Cl)csc1Br	-1	-6	1	-1	-2	-4	nt	nt
Cc1cc(NC(=O)CC2(CC(=O)O)CCCC2)n(C)n1	0	-7	3	2	-4	-13	nt	nt
Nc1c(C(=O)O)sc2nc(-c3ccccc3)cc(-c3ccc(F)cc3)c12	0	-16	4	-2	12	-5	nt	nt
CC(C)c1nnc(NC(=O)CSc2ncn[nH]2)s1	0	-3	2	-1	1	42*	52*	4
Clc1ccc(C2=Nc3cc(Cl)ccc3OC2)cc1	0	-6	7	0	0	-3	nt	nt
N#CC1=C(N)SC(N)=C(C#N)C1c1c(Cl)cccc1Cl	1	-5	5	-10	5	46*	-13	2
CCC/C=N/Nc1nnc(Cc2ccc(OC)c(OC)c2)c(=O)[nH]1	nt	nt	nt	nt	nt	32*	-29	-5
C=C(C)C(=O)Oc1ccc(N2C(=O)[C@@H]3C4C=CC(C4)[C@@H]3C2=O)cc1	nt	nt	nt	nt	nt	-8	nt	nt
COCCCNC(=S)NNC(=O)c1cc(Cl)c(O)c(Cl)c1	1	-6	-2	3	9	47*	19	4
FC(F)(F)c1cnc(Sc2ncn[nH]2)c(Cl)c1	-1	14	-1	0	8	92*	83*	-4
CN(C)C(CNC(=O)C1CCN(C(=O)/C=C/c2ccccc2)CC1)c1ccccc1 (centres undefined)	nt	nt	nt	nt	nt	-2	nt	nt
CC[n+]1c(C)sc2cc(C)ccc21	0	-13	-4	-2	1	47*	-34	1
